# G6PDH CS – L. mesenteroides G6PDH inhibition counter-screen; Purified L. mesenteroides G6PDH, diaphorase/resazurin coupled fluorescence, 45 min; inhibition, % at 5 µM; 200,000 compounds, 0.12% hits; AID 1020; in the data active = inhibition above about 50%
# PMI act – increases human mannose-6-phosphate isomerase activity; P34949; purified human PMI, coupled resazurin fluorescence, 20 min; active compounds read high; 1 = vehicle control, 0 substrate-free wells; activation factor at 20 µM; 190,000 compounds, 0.005% hits; AID 1214;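 active = activation factor of 2 or more at 20 µM, relative to plate controls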
# Target sequence (P34949 whole entry, looked up): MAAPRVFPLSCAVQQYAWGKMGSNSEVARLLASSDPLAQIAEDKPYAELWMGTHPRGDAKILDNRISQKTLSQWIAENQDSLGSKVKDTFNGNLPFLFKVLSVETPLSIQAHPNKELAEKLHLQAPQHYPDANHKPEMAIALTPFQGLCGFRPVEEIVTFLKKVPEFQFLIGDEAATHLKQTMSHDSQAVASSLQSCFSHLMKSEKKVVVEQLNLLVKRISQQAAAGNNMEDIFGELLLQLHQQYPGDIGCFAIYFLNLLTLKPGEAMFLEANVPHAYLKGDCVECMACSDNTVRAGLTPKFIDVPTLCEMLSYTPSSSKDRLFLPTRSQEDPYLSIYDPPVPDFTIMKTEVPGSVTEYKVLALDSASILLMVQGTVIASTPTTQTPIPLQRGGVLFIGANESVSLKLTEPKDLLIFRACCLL
# Diaphorase act – diaphorase activation or chemical reduction counter-screen | Diaphorase/resazurin coupled assay, resorufin fluorescence, 16 min; active compounds read high; 1 = vehicle wells, 0 = NADH-free wells | activation factor at 20 µM | 190,000 compounds, 0.005% hits;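 active = diaphorase activity raised at least twofold by the compound at 20 µM; inactive = activation factor below 2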
#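 Assay system: Purified diaphorase enzyme from Clostridium kluyveri | Amount: Enzyme 0.07 U/mL final | Dosing: Compound 20 µM once, DMSO 1% | Timing: 16 min reaction at room temperature | Detection: Fluorescence, excitation 544 nm and emission 590 nm | Evaluation: Higher resorufin formation from activation or reduction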
# Diaph inh CS – inhibits diaphorase or chemically oxidizes, flagging diaphorase assay artifacts. diaphorase resazurin-to-resorufin fluorescence, NADH, 16 min; bacterial (C. kluyveri) enzyme, not human. inhibition, % at 20 µM. 190,000 compounds, 0.69% hits. AID 1217;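 active = primary screen inhibition at 20 µM above a set limit, cut at about 50% in these data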;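 also: plate controls were DMSO with full reaction for no effect and wells lacking NADH for full effect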
#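 Assay system – diaphorase enzyme from Clostridium kluyveri · Amount – diaphorase 0.14 U/mL (working solution) · Times – reaction incubation of 16 min at room temperature · Controls – No-NADH positive control and DMSO neutral control · Signal – resorufin fluorescence 544/590 nm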
# Tb hexokinase – T. brucei hexokinase 1 inhibition; recombinant TbHK1, G6PDH-coupled NADH A340; inhibition, % at 10 µM; 220,000 compounds, 0.11% hits; AID 1430;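 active = inhibition of 50% or more in the single-dose primary screen; inactive = inhibition below 50%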
# PMI act satM6P – PMI (human) activation, high substrate; P34949; coupled PMI enzyme assay, resazurin fluorescence, 20 min; active compounds read high; 1 = untreated enzyme, 0 = substrate-free blank; activation factor at 20 µM; 190,000 compounds, 0.34% hits; AID 1216;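 active = activation factor of 2 or more at 20 µM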
#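 test system = human PMI in coupled enzyme assay | medium = HEPES-buffered pH 7.4 with magnesium and detergent | also added = 1.0 mM mannose-6-phosphate substrate with 0.22 mM NADP+ | compound = 20 µM single dose | times = 20 min incubation at room temperature | measured by = resorufin fluorescence (Ex 544/Em 590 nm) from resazurin via diaphorase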
# Starred values were filed as active, the others as inactive; x = not tested or not shown. A selection: hits, their analogues and other compounds. The true share with any hit is near 1.1%.
SMILES,G6PDH CS,PMI act,Diaphorase act,Diaph inh CS,Tb hexokinase,PMI act satM6P
O=C(C1=C(c2ccccc2)C(=O)c2ccccc2C1=O)c1ccccc1,58*,0.5,0.6,40,-5,0.3
CCc1ccc(NC(=S)N2CCCCCCC2)cc1,14,1.1,0.8,17,-3,1.1
Cc1cc(C)n2nc(SC(C)C(=O)Nc3ccc(Cl)cn3)nc2n1 (configuration not stated),4,0.8,0.3,66*,-1,0.8
Cc1cc(-c2n[nH]c(=S)n2/N=C/c2ccc(Cl)c([N+](=O)[O-])c2)n[nH]1,6,1,0.8,23,3,1.1
COCCN(CC(=O)NCc1ccc2c(c1)OCO2)C(=O)CCC(=O)Nc1nccs1,9,1,0.9,8,0,1
Nc1ccc(S(=O)(=O)Nc2nccc(/C=C/c3ccc(Cl)cc3Cl)n2)cc1,x,x,x,x,-31,x
CCOC(=O)C1(C)/C(=N/Nc2ccc(S(N)(=O)=O)cc2)C(=O)C(=O)N1c1ccccc1 (configuration not stated),11,1.1,0.9,11,-4,0.7
S=c1[nH]nc(-c2ccco2)n1/N=C/C=C/c1ccccc1,1,0.8,0.4,57*,0,0.9
O=c1cc(O)c2sc(Nc3ccc(F)cc3)nc2[nH]1,13,0.3,0.2,78*,-17,0.4
C/C(=N\Nc1ccc(Cl)c(C(=O)O)c1)c1ccc[nH]1,x,x,x,x,-42,x
C=CCOc1c(OC)cc(/C=N/Nc2cccc(C(=O)O)c2)c(Br)c1Br,-6,1.6,0.6,37,-5,2.4*
CCOC(=O)Cc1cc(=O)n(-c2nc3ccccc3s2)[nH]1,3,1.7,0.8,20,-1,2.4*
O=[N+]([O-])c1ccccc1C1Nc2cccc3cccc(c23)N1,-18,0.9,0.4,57*,-10,1
C/C(=N\NC(N)=O)c1ccc(-n2ccnc2)cc1,-8,1.1,1,1,-1,1.1
Oc1ccc(Br)cc1C=Nc1ccc2c3c(cccc13)CC2,41,0.6,0.3,67*,23,0.3
Cc1cccc(C(=O)NC(=S)NNC(=O)c2cccs2)c1,11,1,0.6,36,-19,1.2
Cn1c(=O)c2c(nc(CN3CCc4ccccc4C3)n2CCc2ccccc2)n(C)c1=O,x,x,x,x,-5,x
COc1ccc(F)cc1C(=O)C1CCCN(Cc2cccn2-c2cccnc2)C1 (configuration not stated),3,0.9,0.1,94*,-20,1
C=C1c2cc(OC)ccc2NC(=O)N1CC,-10,1.5,0.8,19,1,2*
Cc1cc(-c2n[nH]c(=S)n2/N=C/c2cc([N+](=O)[O-])ccc2Cl)n[nH]1,10,0.7,0.5,50*,16,0.6
N#Cc1c(NCCCO)nc(NCc2ccccc2)c2c1CCN(Cc1ccccc1)C2,40,0.4,0.4,56*,-16,0.4
O=[N+]([O-])c1ccc2[nH]c3nc4ccccc4nc3c2c1,x,x,x,x,-17,x
Cc1ccc(-n2nc3cc(C)c(N)cc3n2)cc1,25,0.2,0.2,76*,-9,0.4
CC(C)(C)c1ccc(-c2nnc(N)o2)cc1,x,x,x,x,-3,x
COc1ccc(S(=O)(=O)N2CCN(c3ccc4nnc(-c5ccccc5)n4n3)CC2)cc1,6,0.7,0.5,53*,-28,0.8
SMILES,G6PDH CS,PMI act,Diaphorase act,Diaph inh CS,Tb hexokinase,PMI act satM6P
Cc1ccc(S(=O)(=O)N2CCC(C(=O)NNC(=O)c3cccnc3)CC2)cc1,10,1,1,-3,-2,1.1
COc1ccc(CN2CCN(C(=O)C3CCC(CNS(=O)(=O)c4ccc(C)cc4)CC3)CC2)c(OC)c1OC (configuration not stated),-3,1.1,0.9,7,-7,1
CC(=O)Nc1ccc(NC(=O)CC2Nc3cccc4cccc(c34)NC2=O)cc1 (configuration not stated),26,1,0.2,77*,-18,1.1
O=C(O)c1ccc2nc(-c3ccco3)c(-c3ccco3)nc2c1,43,1.3,0.2,84*,-18,0.9
Oc1ccc(/C=N/Nc2cc(N3CCOCC3)nc(N3CCOCC3)n2)cc1,x,x,x,x,-55,x
Nc1ccccc1NC1CCCCC1,10,0.4,0.2,82*,7,0.3
Cc1nnc(NC(=O)C2CCN(S(=O)(=O)c3ccc(Cl)cc3)CC2)s1,2,1.1,0.9,12,7,1
Cc1ccc2cccc(OC(=O)/C=C\c3ccccc3)c2n1,51*,0.6,0.7,26,2,0.4
CC(=O)Nc1ccc(OCc2nnc(-c3ccc(Cl)cc3)o2)cc1,-1,1,0.9,6,-2,1
Cc1c(/C=N/NC(=O)c2ccc(Br)o2)cnn1C,x,x,x,x,-61,x
O=S(=O)(NCc1cccnc1)c1cccs1,6,0.9,0.8,18,9,0.8
CCCCCCCCCCCCCCCC[n+]1cccc2ccccc21,12,0.7,1.6,-60,55*,1.1
CCC1=NN2C(=N)/C(=C\c3ccc(SCc4ccco4)o3)C(=O)N=C2S1,1,1.1,0.4,56*,-1,1.4
CCOC(=O)C1=C2NC(=O)c3ccccc3N2C(=O)C1,5,1.6,0.9,14,0,2*
CC1=CC(=O)c2c(O)ccc(O)c2C1=O,58*,1.5,0.5,54*,8,1.3
Cc1cc(O)c(/C=N/Nc2ccccc2)c(=O)o1,15,1.5,0.8,17,-22,2*
COc1cc(C2Nc3ccc4ncccc4c3C3=C2C(=O)CC(C)(C)C3)cc(OC)c1O (configuration not stated),45,0.6,0.6,41,-29,0.7
COc1ccc(CCNC(=O)c2ccc3c(SCC(=O)O)c4c(nc3c2)CCCC4)cc1OC,2,1.4,0.3,68*,-13,1.5
COc1ccc(S(=O)(=O)N2CCC3(CC2)OCCO3)cc1,-6,1,0.9,6,-1,0.9
CC(=O)NNC(=O)c1sc(=S)n2c1[nH]c(=O)c1sccc12,-1,0.4,0.7,29,11,0.5
